Series [1] relates to HL-60. The series is described as follows: Antiproliferative activity against human HL60 cells at 0.1 nM after 96 hrs. In kind it is functional, cell-based. The gist of the method: (§1)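 HL60 cells grown in RPMI with 10% fetal calf serum at 37 °C without CO2. Plated at 4 × 10^5 cells/mL and exposed 96 h to various ligand concentrations, with 0.7% ethanol as control. Cells then counted; mean ± SEM.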

Series [2] has as its system HL-60. The experiment in a line: Induction of cell differentiation in human HL60 cells assessed as CD11c and CD14 expression at 0.1 nM after 96 hrs relative to untreated control. In kind it is functional. The gist of the method: (§2)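 HL60 cells plated at 4 × 10^5 cells/mL in RPMI/10% FCS at 37 °C and treated 96 h, with 0.7% ethanol control. Stained with PE-anti-CD11c and FITC-anti-CD14, and Topro-3 added to exclude dead cells. Flow cytometry counted the CD11c/CD14 double-positive subpopulation. Representative of three experiments.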

Series [3] has as its target T1, Vitamin D3 receptor (Homo sapiens) (UniProt P11473).
T1 sequence (whole entry): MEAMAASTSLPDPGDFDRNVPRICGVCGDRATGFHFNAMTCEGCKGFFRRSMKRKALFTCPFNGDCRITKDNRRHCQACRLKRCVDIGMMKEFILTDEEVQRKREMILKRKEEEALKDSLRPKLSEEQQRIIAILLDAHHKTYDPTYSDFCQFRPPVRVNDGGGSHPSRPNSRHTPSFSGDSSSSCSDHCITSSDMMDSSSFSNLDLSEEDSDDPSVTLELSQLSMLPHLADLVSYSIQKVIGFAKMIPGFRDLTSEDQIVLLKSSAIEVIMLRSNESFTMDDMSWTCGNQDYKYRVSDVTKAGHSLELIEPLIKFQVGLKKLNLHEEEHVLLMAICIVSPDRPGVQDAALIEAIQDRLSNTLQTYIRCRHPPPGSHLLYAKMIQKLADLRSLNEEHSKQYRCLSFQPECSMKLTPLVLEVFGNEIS
The series is described as follows: Binding affinity to human VDR ligand binding domain assessed as SRC1 peptide binding dissociation constant by fluorescence anisotrophy relative to 1-alpha,25(OH)(2)D(3). Put shortly: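 Steady-state fluorescence anisotropy at 20 °C. Kd obtained from anisotropy values of free peptide, peptide at each protein concentration and plateau. Representative of three experiments.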

For series [4], the target named is T1, Vitamin D3 receptor (Homo sapiens). The series is described as follows: Agonist activity at GAL4 tagged human VDR ligand binding domain expressed in MCF7 cells assessed as receptor transactivation at 0.1 nM by luciferase reporter gene assay relative to (20S,23S)-epoxymethano-1 alpha,25-dihydroxyvitamin D(3). It is filed as cell-based. The gist of the method: (§3)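 Gal4 DBD fused to human VDR LBD (90-427). MCF-7 cells seeded at 10^5 per well and grown overnight in phenol red-free DMEM with 10% charcoal-treated FCS and insulin. Transfected (jetPEI) with Gal4-VDR, ptk-LUC reporter and β-galactosidase plasmid. Ligand or solvent added 10 h later in phenol red-free DMEM/10% FCS. Luciferase read 24 h after stimulation and normalized to β-galactosidase. Triplicates, at least three experiments.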

Series [5] has the same target. The experiment in a line: Agonist activity at GAL4 tagged human VDR ligand binding domain expressed in MCF7 cells assessed as receptor transactivation at 0.1 nM by luciferase reporter gene assay relative to 1-alpha,25(OH)(2)D(3). It is filed as cell-based. Put shortly:
as §3

For series [6] the target is unchanged. The experiment in a line: Agonist activity at GAL4 tagged human VDR ligand binding domain expressed in MCF7 cells assessed as receptor transactivation at 5 nM by luciferase reporter gene assay relative to 1-alpha,25(OH)(2)D(3). It is filed as cell-based. Put shortly:
as §3

The subject of a further series is Mus musculus. The experiment in a line: Toxicity in C57BL/6J mouse assessed as increase in serum calcium level at 0.1 ug/kg, ip administered every 2 days for 3 weeks. It is filed as organism-based. The following applies: in vivo, 0.0001 mg/kg. The gist of the method: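 Male C57BL/6J mice, 6-7 weeks old, 6-7 per group. Ligand in sesame oil given ip at 0.1 μg/kg every second day for 3 weeks; vehicle controls received sesame oil. Serum calcium measured weekly after a 3 h fast, by clinical analyzer kit. Mean ± SEM.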

The test system of series [7] is HL-60. The series is described as follows: Antiproliferative activity against human HL60 cells after 96 hrs. In kind it is functional, cell-based. Put shortly: as §1
The test system of series [8] is HL-60. The experiment in a line: Induction of cell differentiation in human HL60 cells assessed as CD11c and CD14 expression after 96 hrs. It is filed as functional, cell-based. Put shortly: as §2
The target of series [9] is T1, Vitamin D3 receptor (Homo sapiens). The series is described as follows: Agonist activity at GAL4 tagged human VDR ligand binding domain expressed in MCF7 cells assessed as receptor transactivation at 0.1 nM by luciferase reporter gene assay relative to 2alpha-methyl-(20S,23S)-epoxymethano-1 alpha,25-dihydroxyvitamin D(3). In kind it is cell-based. Put shortly: as §3

For series [10] the target is unchanged. The experiment in a line: Agonist activity at GAL4 tagged human VDR ligand binding domain expressed in MCF7 cells assessed as receptor transactivation at 1 nM by luciferase reporter gene assay relative to 2alpha-methyl-(20S,23S)-epoxymethano-1 alpha,25-dihydroxyvitamin D(3). It is filed as cell-based. The gist of the method:
as §3

Series [11] has the same target. The series is described as follows: Agonist activity at GAL4 tagged human VDR ligand binding domain expressed in MCF7 cells assessed as receptor transactivation at 5 nM by luciferase reporter gene assay relative to 2alpha-methyl-(20S,23S)-epoxymethano-1 alpha,25-dihydroxyvitamin D(3). In kind it is cell-based. The gist of the method: as §3

Active and inactive are the calls of the source. The rule behind the calls is not given here.

Regarding `C=C1/C(=C\C=C2/CCC[C@]3(C)[C@@H]([C@H](C)CCCC(C)(C)O)CC[C@@H]23)C[C@@H](O)C[C@@H]1O`, the outcome with HL-60 [1] and with HL-60 [2] was inactive.
On to `C=C1/C(=C\C=C2/CCC[C@]3(C)[C@@H]([C@@H]4C[C@@H](CC(C)(C)O)CO4)CC[C@@H]23)C[C@@H](O)[C@H](C)[C@@H]1O`, for which the fold change (FC) was found to be 1.3 in [3], 3.8 in series [4], 13 in series [5] and 10 with HL-60 [2]. The outcome (in series [6]; in the series on HL-60 [1]; in the series with HL-60 [2]) was Active. Further, in the series with Mus musculus, the Activity entry is listed as “Toxic”.
`C=C1/C(=C\C=C2/CCC[C@]3(C)[C@@H]([C@@H]4C[C@H](CC(C)(C)O)CO4)CC[C@@H]23)C[C@@H](O)[C@H](C)[C@@H]1O`: the fold change (FC) in series [3] amounted to 3.2. Besides, the Activity entry in the series on HL-60 [7] was “Dose-dependent effect”; in the series with HL-60 [8] it was “Dose-dependent effect”; in the series with Mus musculus, “Non-toxic”. For the same compound, the result in the series with HL-60 [1] and in the series on HL-60 [2] was inactive.
As to `C=C1/C(=C\C=C2/CCC[C@]3(C)[C@@H]([C@@H]4C[C@H](CC(C)(C)O)CO4)CC[C@@H]23)C[C@@H](O)C[C@@H]1O`, the fold change (FC) in series [3] was determined as 1.7. In addition, the Activity entry with HL-60 [7] and in the series with HL-60 [8] was “Dose-dependent effect” throughout. Further, the outcome with HL-60 [1] and with HL-60 [2] was inactive.
In the case of `C=C1/C(=C\C=C2/CCC[C@]3(C)[C@@H]([C@@H]4C[C@@H](CC(C)(C)O)CO4)CC[C@@H]23)C[C@@H](O)C[C@@H]1O`, the fold change (FC) in series [3] came out at 0.9. Further, the Activity in series [9] was 26%; in [10] it was 42%; in [11] it was 73%; in the series with Mus musculus, “Toxic”. Besides, the result in the series with HL-60 [1] and in the series on HL-60 [2] was inactive.
